Values after ≈ are worked out from the molar mass of the structure shown. Active and inactive are the calls of the source. The calls are words filed in the database; no cut-off is given here.
Tests used:
[1] = tested on: Mycobacterium tuberculosis; test: Antitubercular activity against Mycobacterium tuberculosis H37Rv ATCC 27294 assessed as reduction of relative light unit at 1 ug/ml after 72 hrs by luciferase reporter phage assay relative to control; format: functional, H37Rv ATTC 27294; design: scale not given: the % may be the effect or the level left
How it was run: (§1)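 Luciferase reporter phage assay. Luminescence (RLU) integrated for 10 s on a luminometer, in duplicate per sample and averaged. Percent RLU reduction calculated against untreated control. Run repeated if the control mean RLU was below 1000.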

[2] = tested on: Mycobacterium tuberculosis; test: Antitubercular activity against Mycobacterium tuberculosis H37Rv ATCC 27294 assessed as reduction of relative light unit at 2 ug/ml after 72 hrs by luciferase reporter phage assay relative to control; format: functional, H37Rv ATTC 27294; design: scale not given: the % may be the effect or the level left; how it was run: as §1
Bacillus subtilis [3] = test: Antibacterial activity against Bacillus subtilis NCIM 2439 after 24 hrs by twofold serial dilution method; format: functional; details: NCIM 2439, 24 h
How it was run: (§2)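 Two-fold serial dilution in nutrient broth; compounds from 1 mg mL^-1 DMSO stocks, 0.2 mL into 1.8 mL seeded broth, then six serial dilutions. Inoculum from 24-h nutrient agar cultures grown at 37 ± 1 °C, final 10⁵ cfu mL^-1, pH 7.4 ± 0.2. Incubated at 37 ± 1 °C. MIC read visually after 24 h. Seeded-broth and solvent controls included.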

Klebsiella pneumoniae [4] = test: Antibacterial activity against Klebsiella pneumoniae at 200 ug/ml after 24 hrs by twofold serial dilution method; format: functional, organism-based
Escherichia coli [5] = test: Antibacterial activity against Escherichia coli NCIM 2345 after 24 hrs by twofold serial dilution method; format: functional; details: NCIM 2345, 24 h; how it was run: as §2
Staphylococcus aureus = test: Antibacterial activity against Staphylococcus aureus NCIM 2492 after 24 hrs by twofold serial dilution method; format: functional; details: NCIM 2492, 24 h; how it was run: as §2
Pseudomonas aeruginosa [6] = test: Antibacterial activity against Pseudomonas aeruginosa NCIM 2035 after 24 hrs by twofold serial dilution method; format: functional; details: NCIM 2035, 24 h; how it was run: as §2
Candida albicans [7] = test: Antifungal activity against Candida albicans-6 NCIM C27 after 72 to 96 hrs by twofold serial dilution method; format: functional
How it was run: (§3)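 Two-fold serial dilution in Sabouraud dextrose broth; compounds from 1 mg mL^-1 DMSO stocks, 0.2 mL into 1.8 mL seeded broth, then six serial dilutions. Spores from 24-h to 7-day Sabouraud agar slants, final 1.1–1.5 × 10² cfu mL^-1, pH 7.4 ± 0.2. Incubated at 28 ± 1 °C. MIC read visually after 72–96 h. Seeded-broth and solvent controls included.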

Candida albicans [8] = test: Antifungal activity against Candida albicans NCIM C27 after 72 to 96 hrs by twofold serial dilution method; format: functional; how it was run: as §3
Aspergillus niger = test: Antifungal activity against Aspergillus niger NCIM 590 after 72 to 96 hrs by twofold serial dilution method; format: functional; how it was run: as §3
Candida albicans [9] = test: Antifungal activity against Candida albicans-51 NCIM C27 after 72 to 96 hrs by twofold serial dilution method; format: functional; how it was run: as §3
Aspergillus flavus [10] = test: Antifungal activity against Aspergillus flavus NCIM 539 after 72 to 96 hrs by twofold serial dilution method; format: functional; how it was run: as §3
Klebsiella pneumoniae [11] = test: Antibacterial activity against Klebsiella pneumoniae after 24 hrs by twofold serial dilution method; format: functional; how it was run: as §2
Escherichia coli [12] = test: Antibacterial activity against Escherichia coli NCIM 2345 at 200 ug/ml after 24 hrs by twofold serial dilution method; format: functional, organism-based
Aspergillus flavus [13] = test: Antifungal activity against Aspergillus flavus NCIM 539 at 200 ug/ml after 72 to 96 hrs by twofold serial dilution method; format: functional, organism-based
Bacillus subtilis [14] = test: Antibacterial activity against Bacillus subtilis NCIM 2439 at 200 ug/ml after 24 hrs by twofold serial dilution method; format: functional, organism-based
Candida albicans [15] = test: Antifungal activity against Candida albicans-6 NCIM C27 at 200 ug/ml after 72 to 96 hrs by twofold serial dilution method; format: functional, organism-based
Candida albicans [16] = test: Antifungal activity against Candida albicans NCIM C27 at 200 ug/ml after 72 to 96 hrs by twofold serial dilution method; format: functional, organism-based
Pseudomonas aeruginosa [17] = test: Antibacterial activity against Pseudomonas aeruginosa NCIM 2035 at 200 ug/ml after 24 hrs by twofold serial dilution method; format: functional, organism-based

Structure (SMILES) | Activity [1] [%] | Activity [2] [%] | MIC (Bacillus subtilis [3]) [µg/mL] | Activity (Klebsiella pneumoniae [4]) | MIC (Escherichia coli [5]) [µg/mL] | MIC (Staphylococcus aureus) [µg/mL] | MIC (Pseudomonas aeruginosa [6]) [µg/mL] | MIC (Candida albicans [7]) [µg/mL] | MIC (Candida albicans [8]) [µg/mL] | MIC (Aspergillus niger) [µg/mL] | MIC (Candida albicans [9]) [µg/mL] | MIC (Aspergillus flavus [10]) [µg/mL] | MIC (Klebsiella pneumoniae [11]) [µg/mL] | Activity (Escherichia coli [12]) | Activity (Aspergillus flavus [13]) | Activity (Bacillus subtilis [14]) | Activity (Candida albicans [15]) | Activity (Candida albicans [16]) | Activity (Pseudomonas aeruginosa [17])
O=C(N/N=C1\C2CCCC1[C@H](c1ccc(F)cc1)N[C@@H]2c1ccc(F)cc1)c1ccncc1 | 76.63 | 86.12 | 50 (≈ 112 µM) | inactive | 100 (≈ 224 µM) | 50 (≈ 112 µM) | 100 (≈ 224 µM) | 50 (≈ 112 µM) | 50 (≈ 112 µM) | 100 (≈ 224 µM) | 50 (≈ 112 µM) | 100 (≈ 224 µM) |  |  |  |  |  |  | 
COc1ccc([C@H]2N[C@@H](c3ccc(OC)cc3)C3CCCC2/C3=N\NC(=O)c2ccncc2)cc1 | 73.07 | 83.02 | 200 (≈ 425 µM) |  | 100 (≈ 213 µM) | 100 (≈ 213 µM) |  | 100 (≈ 213 µM) | 200 (≈ 425 µM) | 200 (≈ 425 µM) | 100 (≈ 213 µM) | 200 (≈ 425 µM) | 200 (≈ 425 µM) |  |  |  |  |  | 
Cc1ccc([C@H]2N[C@@H](c3ccc(C)cc3)C3CCCC2/C3=N\NC(=O)c2ccncc2)cc1 | 72.03 | 82.04 | 200 (≈ 456 µM) | inactive |  | 200 (≈ 456 µM) | 100 (≈ 228 µM) | 200 (≈ 456 µM) | 100 (≈ 228 µM) | 100 (≈ 228 µM) | 100 (≈ 228 µM) |  |  | inactive | inactive |  |  |  | 
CC1(C)S[C@@H]2[C@H](NC(=O)Cc3ccccc3)C(=O)N2[C@H]1C(=O)O [PENICILLIN G] |  |  | 25 (≈ 74.8 µM) |  | 50 (≈ 150 µM) | 12.5 (≈ 37.4 µM) | 50 (≈ 150 µM) |  |  |  |  |  | 12.5 (≈ 37.4 µM) |  |  |  |  |  | 
CN[C@@H]1[C@H](O[C@H]2[C@H](O[C@H]3[C@H](O)[C@@H](O)[C@H](N=C(N)N)[C@@H](O)[C@@H]3N=C(N)N)O[C@@H](C)[C@]2(O)C=O)O[C@@H](CO)[C@H](O)[C@H]1O [STREPTOMYCIN] |  |  | 12.5 (≈ 21.5 µM) |  | 12.5 (≈ 21.5 µM) | 50 (≈ 86 µM) | 25 (≈ 43 µM) |  |  |  |  |  | 50 (≈ 86 µM) |  |  |  |  |  | 
O=C(N/N=C1\C2CCCC1[C@H](c1ccccc1)N[C@@H]2c1ccccc1)c1ccncc1 | 77.76 | 87.9 |  | inactive |  | 100 (≈ 244 µM) | 200 (≈ 487 µM) |  |  | 200 (≈ 487 µM) | 100 (≈ 244 µM) |  |  | inactive | inactive | inactive | inactive | inactive | 
O=C(N/N=C1\C2CCCC1[C@H](c1cccc(Cl)c1)N[C@@H]2c1cccc(Cl)c1)c1ccncc1 | 75.42 | 85.34 | 100 (≈ 209 µM) |  | 50 (≈ 104 µM) | 100 (≈ 209 µM) | 100 (≈ 209 µM) | 50 (≈ 104 µM) | 200 (≈ 417 µM) | 100 (≈ 209 µM) | 200 (≈ 417 µM) | 200 (≈ 417 µM) | 50 (≈ 104 µM) |  |  |  |  |  | 
NNC(=O)c1ccncc1 [ISONIAZID] | 98.42 | 98.42 |  |  |  |  |  |  |  |  |  |  |  |  |  |  |  |  | 
C[C@@H]1[C@H](O)[C@@H](C)/C=C/C=C/C=C/C=C/C=C/C=C/C=C/[C@H](O[C@@H]2O[C@H](C)[C@@H](O)[C@H](N)[C@@H]2O)C[C@@H]2O[C@](O)(C[C@@H](O)C[C@@H](O)[C@H](O)CC[C@@H](O)C[C@@H](O)CC(=O)O[C@H]1C)C[C@H](O)[C@H]2C(=O)O [AMPHOTERICIN B] |  |  |  |  |  |  |  | 25 (≈ 27.1 µM) | 25 (≈ 27.1 µM) | 50 (≈ 54.1 µM) | 25 (≈ 27.1 µM) | 50 (≈ 54.1 µM) |  |  |  |  |  |  | 
O=C(N/N=C1\C2CCCC1[C@H](c1ccc(Cl)cc1)N[C@@H]2c1ccc(Cl)cc1)c1ccncc1 | 75.61 | 85.22 | 100 (≈ 209 µM) |  | 50 (≈ 104 µM) | 50 (≈ 104 µM) | 100 (≈ 209 µM) | 100 (≈ 209 µM) | 100 (≈ 209 µM) | 100 (≈ 209 µM) | 50 (≈ 104 µM) | 200 (≈ 417 µM) | 100 (≈ 209 µM) |  |  |  |  |  | inactive
COc1cccc([C@H]2N[C@@H](c3cccc(OC)c3)C3CCCC2/C3=N\NC(=O)c2ccncc2)c1 | 77.18 | 87.06 | 50 (≈ 106 µM) |  | 200 (≈ 425 µM) | 200 (≈ 425 µM) | 200 (≈ 425 µM) | 200 (≈ 425 µM) | 100 (≈ 213 µM) | 100 (≈ 213 µM) | 200 (≈ 425 µM) | 100 (≈ 213 µM) | 100 (≈ 213 µM) |  |  |  |  |  | 

Reference: ChEMBL document CHEMBL1287649, “Synthesis and anti-tubercular and antimicrobial activities of some 2r,4c-diaryl-3-azabicyclo[3.3.1]nonan-9-one N-isonicotinoylhydrazone derivatives” (2010)
